The source of these data is ChEMBL document CHEMBL1130205, “Potent noncovalent thrombin inhibitors that utilize the unique amino acid D-dicyclohexylalanine in the P3 position. Implications on oral bioavailability and antithrombotic efficacy” (J Med Chem, 1997).

Structures are written as SMILES.

For orientation: Ki means a dissociation constant, usually derived from enzyme kinetics or from competition with a known ligand. Higher therefore signals a looser hold on the target. The term logP denotes a log measure of how a compound divides between an organic and an aqueous phase. A higher logP goes with a more lipophilic compound. The term logD denotes lipophilicity at a set pH, counting ionised and neutral species. Read a low logD as lower lipophilicity. Broadly, the AUC is the area under the concentration-time curve, a measure of exposure. For orientation: half-life means how long it takes for the measured level to halve. Low values mean fast loss, high ones slow loss. The bioavailability is dose-corrected exposure relative to a reference, in per cent. Read a low bioavailability as little systemic uptake.

One data set has as its target Prothrombin (Homo sapiens, UniProt P00734). Kind of data set: Inhibitory activity against human thrombin.
A short description of data set [1]: (§1) Number of occlusions was reported. Type of data set: ADME. The procedure, abridged: (§2)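 Rat carotid artery FeCl3-induced thrombosis: inhibitor infused iv at 6 µg/kg/min for 120 min before FeCl3 insult (vehicle saline or 30% propylene glycol/saline); occlusions counted; plasma drug level at end of experiment. 2X APTT = plasma concentration (µM) doubling activated partial thromboplastin time, determined in rat plasma.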

Data set [2] has as its target T1, Serine protease 1 (Homo sapiens, UniProt P07477). Briefly: Inhibitory activity against human trypsin.
Data set [3] can be described thus: Partition coefficient (logP). Type of data set: physicochemical. As to conditions: octanol/water. The procedure, abridged:
(§3)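 Octanol/pH 7.4 phosphate buffer standard partition method.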

In another data set the target is Plasma kallikrein (Homo sapiens, UniProt P03952). Briefly: Inhibitory activity against human serine protease (plasma Kallikrein) (89000*).
Sequence of Plasma kallikrein (P03952 20-390 limits assumed): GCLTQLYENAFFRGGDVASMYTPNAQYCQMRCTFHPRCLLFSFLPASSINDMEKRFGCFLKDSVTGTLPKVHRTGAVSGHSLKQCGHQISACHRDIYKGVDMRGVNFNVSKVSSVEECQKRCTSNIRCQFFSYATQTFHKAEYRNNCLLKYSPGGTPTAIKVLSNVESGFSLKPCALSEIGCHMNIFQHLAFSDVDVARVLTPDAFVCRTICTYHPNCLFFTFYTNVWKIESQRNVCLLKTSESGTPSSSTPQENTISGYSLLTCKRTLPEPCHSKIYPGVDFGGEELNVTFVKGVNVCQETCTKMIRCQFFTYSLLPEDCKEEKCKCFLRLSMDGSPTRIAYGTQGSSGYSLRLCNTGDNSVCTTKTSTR
Sequence of Plasma kallikrein (P03952 391-638 limits assumed): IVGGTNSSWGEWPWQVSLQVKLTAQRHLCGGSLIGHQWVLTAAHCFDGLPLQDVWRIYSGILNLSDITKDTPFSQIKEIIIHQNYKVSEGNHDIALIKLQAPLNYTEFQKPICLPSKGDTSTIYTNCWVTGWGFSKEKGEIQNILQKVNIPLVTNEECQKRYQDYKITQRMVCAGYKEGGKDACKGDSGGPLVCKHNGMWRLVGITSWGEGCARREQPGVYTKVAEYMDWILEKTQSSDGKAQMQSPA
Data set [4] is described as follows: The plasma clearance in rat. Type of data set: ADME, organism-based. As to conditions: read-out: CI. The method in brief:
(§4)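 Cannulated rats (carotid artery; jugular vein for iv group) dosed 2 mg/kg iv (saline or 30% propylene glycol/saline) or 10 mg/kg po (0.1% methocel suspension). Blood sampled 1-360 min (iv) or 15-360 min (po), centrifuged, plasma extracted with acetonitrile and quantified by thrombin enzyme activity assay.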

Data set [5] in a line: The fraction of free compound available in plasma of human. It counts as ADME, cell-free. Particulars: read-out: Funbound_plasma.
The species named for data set [6] is Rattus norvegicus. The data set is described as §1. It counts as functional. The method in brief:
as §2

Data set [7] concerns the target T1, Serine protease 1. Kind of data set: Inhibitory activity against human serine protease (Trypsin)(2143*).
The nature of data set [8]: The fraction of free compound available in plasma of rat. It counts as ADME, cell-free. Particulars: read-out: Funbound_plasma.
The target in a further data set is Coagulation factor X (Homo sapiens, UniProt P00742). Kind of data set: Inhibitory activity against human serine protease Coagulation factor X (1.7*10e6*).
Sequence of Coagulation factor X (P00742 41-179 limits assumed): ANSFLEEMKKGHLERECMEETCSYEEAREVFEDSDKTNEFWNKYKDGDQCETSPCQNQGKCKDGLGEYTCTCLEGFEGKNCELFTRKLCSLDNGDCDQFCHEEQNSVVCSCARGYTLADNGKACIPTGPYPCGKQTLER
Sequence of Coagulation factor X (P00742 235-488 limits assumed): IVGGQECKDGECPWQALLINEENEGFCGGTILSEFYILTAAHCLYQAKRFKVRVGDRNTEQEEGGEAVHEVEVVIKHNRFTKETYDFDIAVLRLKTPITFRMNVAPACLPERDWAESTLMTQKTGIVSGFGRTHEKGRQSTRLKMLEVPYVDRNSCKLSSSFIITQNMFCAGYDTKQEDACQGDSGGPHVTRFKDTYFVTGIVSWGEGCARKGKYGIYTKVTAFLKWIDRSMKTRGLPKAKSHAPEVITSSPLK
In data set [9] the target is Tissue-type plasminogen activator (Homo sapiens, UniProt P00750). Kind of data set: Inhibitory activity against human serine protease (TPA) (2.5*10e6*).
Sequence of Tissue-type plasminogen activator (P00750 whole entry): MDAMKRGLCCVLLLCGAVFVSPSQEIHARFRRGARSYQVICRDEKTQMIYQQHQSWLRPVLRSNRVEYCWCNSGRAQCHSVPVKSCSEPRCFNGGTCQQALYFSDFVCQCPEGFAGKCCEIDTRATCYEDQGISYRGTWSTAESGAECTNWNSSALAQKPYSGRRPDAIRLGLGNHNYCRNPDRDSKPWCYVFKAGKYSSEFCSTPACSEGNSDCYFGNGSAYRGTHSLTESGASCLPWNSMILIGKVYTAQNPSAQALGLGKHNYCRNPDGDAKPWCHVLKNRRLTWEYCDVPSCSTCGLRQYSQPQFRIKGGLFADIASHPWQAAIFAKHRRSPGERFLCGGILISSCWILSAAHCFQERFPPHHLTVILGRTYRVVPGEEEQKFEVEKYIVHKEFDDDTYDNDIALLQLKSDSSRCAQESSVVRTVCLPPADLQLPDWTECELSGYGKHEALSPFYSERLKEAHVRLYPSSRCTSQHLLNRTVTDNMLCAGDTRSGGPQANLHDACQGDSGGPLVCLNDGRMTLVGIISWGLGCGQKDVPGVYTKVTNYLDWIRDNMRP
Data set [10] in a line: (§5) log P values were determined by the standard partition method using octanol/pH 7.4 phosphate buffer. Type of data set: physicochemical. The method in brief:
as §3

For data set [11], the system named is Rattus norvegicus. Kind of data set: AUC (Area under curve) was determined after intravenous administration at a dose 2 mg/kg in rat. Details: dose 2 mg/kg, route intravenous. It counts as ADME, organism-based, Plasma. Particulars: in vivo.
Data set [12] in a line: The half life period in rat. Type of data set: ADME, organism-based. Particulars: in vivo. The procedure, abridged: as §4
Data set [13] is described as follows: Bioavailability in rat. Type of data set: ADME, organism-based. As to conditions: in vivo. The method in brief:
as §4

The next data set deals with Plasminogen (Homo sapiens, UniProt P00747). Kind of data set: Inhibitory activity against human serine protease (plasmin) (3.0*10e6).
Sequence of Plasminogen (P00747 97-580 limits assumed): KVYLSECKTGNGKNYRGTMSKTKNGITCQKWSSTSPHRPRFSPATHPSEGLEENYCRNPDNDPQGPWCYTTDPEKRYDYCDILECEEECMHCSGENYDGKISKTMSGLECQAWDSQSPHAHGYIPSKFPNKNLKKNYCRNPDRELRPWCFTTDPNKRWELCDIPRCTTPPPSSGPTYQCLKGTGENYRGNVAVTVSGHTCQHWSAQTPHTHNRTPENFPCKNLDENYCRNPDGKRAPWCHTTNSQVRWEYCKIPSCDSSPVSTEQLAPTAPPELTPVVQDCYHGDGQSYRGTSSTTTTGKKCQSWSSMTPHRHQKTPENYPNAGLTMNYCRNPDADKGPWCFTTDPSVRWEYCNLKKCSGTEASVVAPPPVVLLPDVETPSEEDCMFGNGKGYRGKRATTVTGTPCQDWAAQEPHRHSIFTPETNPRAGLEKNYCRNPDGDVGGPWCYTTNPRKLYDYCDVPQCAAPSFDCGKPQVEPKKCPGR
Sequence of Plasminogen (P00747 581-810 limits assumed): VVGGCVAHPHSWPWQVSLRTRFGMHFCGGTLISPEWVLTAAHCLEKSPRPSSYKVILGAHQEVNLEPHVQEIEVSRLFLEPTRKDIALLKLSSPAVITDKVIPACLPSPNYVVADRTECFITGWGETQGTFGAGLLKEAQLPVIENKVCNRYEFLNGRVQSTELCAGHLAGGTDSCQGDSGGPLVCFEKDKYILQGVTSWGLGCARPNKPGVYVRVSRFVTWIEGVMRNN
Data set [14] deals with Rattus norvegicus. Briefly: AUC (Area under curve) was determined after peroral administration at a dose 10 mg/kg in rat. Particulars: in vivo, po. It counts as ADME, organism-based, Plasma. Details: dose 10 mg/kg, route oral.
The test system of data set [15] is Canis familiaris. Kind of data set: AUC (Area under curve) was determined after intravenous administration at a dose 1 mg/kg in dog. It counts as ADME, organism-based, Canis lupus familiaris, Plasma. On the set-up: dose 1 mg/kg, route intravenous. As to conditions: in vivo. The method in brief: (§6)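 Two fasted male beagle dogs (10-12 kg), crossover design. Oral 5 mg/kg as 1% methocel suspension, blood from jugular vein at 0-480 min; iv 1 mg/kg bolus in 20% PEG/saline, blood at 0-480 min. Plasma frozen at -20 °C and assayed by HPLC.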

The nature of data set [16]: Bioavailability in dog. Type of data set: ADME, organism-based, Canis lupus familiaris. Particulars: in vivo. The method in brief:
as §6

The nature of data set [17]: The half life period by intravenous administration in dog. It counts as ADME, organism-based, Canis lupus familiaris. As to conditions: in vivo. The procedure, abridged: as §6
Data set [18] is described as follows: The half life period by peroral administration in dog. It counts as ADME, organism-based, Canis lupus familiaris. As to conditions: in vivo, po. The procedure, abridged:
as §6

Data set [19] relates to Canis familiaris. Kind of data set: AUC (Area under curve) was determined after peroral administration at a dose 5 mg/kg in dog. Type of data set: ADME, organism-based, Canis lupus familiaris, Plasma. As to conditions: in vivo, po. Details: dose 5 mg/kg, route oral. The procedure, abridged:
as §6

Data set [20] in a line: as §5. It counts as physicochemical. The procedure, abridged: as §3
This is another data set of the same source.

Data set [21] can be described thus: The plasma clearance in dog. Type of data set: ADME, organism-based, Canis lupus familiaris. As to conditions: read-out: CI. The procedure, abridged:
as §6

For data set [22], the system named is Rattus norvegicus. Briefly: Concentration required to double the activated partial thromboplastin time (2X APTT) in FeCl3 induced thrombosis in rat carotid artery at 6 micro g/kg/min dose by intravenous administration. Type of data set: functional. The method in brief:
as §2

T1 sequence (P07477 whole entry): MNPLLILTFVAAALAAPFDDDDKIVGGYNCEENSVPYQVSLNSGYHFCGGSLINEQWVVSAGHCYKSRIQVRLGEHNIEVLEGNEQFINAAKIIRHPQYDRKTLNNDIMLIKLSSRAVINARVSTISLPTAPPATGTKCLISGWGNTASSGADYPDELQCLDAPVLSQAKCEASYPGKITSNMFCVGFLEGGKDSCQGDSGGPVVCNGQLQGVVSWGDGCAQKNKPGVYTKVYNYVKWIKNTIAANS

In the case of `NC1CCC(CNC(=O)[C@@H]2CCCN2C(=O)[C@@H](N)C(C2CCCCC2)C2CCCCC2)CC1` (some centres not stated), the affinity at Prothrombin, expressed as Ki, was 440 nM.
Regarding `CC1CNc2c(cccc2S(=O)(=O)N[C@@H](CCCNC(=N)N)C(=O)N2CCC(C)C[C@@H]2C(=O)O)C1` (single isomer, unassigned) [ARGATROBAN], the No. of occlusions in [1] is listed as 0.
`NC1CCC(CNC(=O)[C@@H]2CCCN2C(=O)[C@H](N)C(c2ccccc2)c2ccccc2)CC1` (some centres not stated) had a Ki on Serine protease 1 [2] of 94 nM. This compound also came in with a logP in data set [3] of -0.539.
With `NC1CCC(CNC(=O)[C@@H]2CCCN2C(=O)[C@H](N)C(C2CCCCC2)C2CCCCC2)CC1` (some centres not stated), the inhibitory constant (Ki) was determined as 5000 nM at Plasma kallikrein; 120 nM on Serine protease 1 [7]; 95000 nM at Coagulation factor X; 137000 nM in [9]; 0.056 nM at Prothrombin; 165000 nM on Plasminogen. In addition, in data set [4], the clearance was determined as 6 mL/min/kg. For the same compound, the fraction unbound was 0.02 in [5] and 0.06 in [8]. Besides, the No. of occlusions in the data set filed under Rattus norvegicus [6] is on record as 1. This compound registered a logD in data set [10] of 0.794. Moreover, the AUC came out at 3.3 µM·h with Rattus norvegicus [11] and 0.36 µM·h in the data set with Rattus norvegicus [14]. In data set [12], this compound gave a half-life of 0.2 h. This compound also returned a bioavailability in data set [13] of 2%.
Take `CC(C)(C)OC(=O)N[C@@H](C(=O)N1CCC[C@H]1C(=O)NCC1CCC(N)CC1)C(C1CCCCC1)C1CCCCC1` (some centres not stated): the AUC with Canis familiaris [15] stood at 90 µM·h; with Canis familiaris [19], 45.3 µM·h; in the data set on Rattus norvegicus [11] it was 3.34 µM·h; in the data set with Rattus norvegicus [14], 6.86 µM·h. The results for the bioavailability in [16] and in data set [13] were 90% and 41%, respectively. Moreover, the clearance in data set [4] was determined as 17.9 mL/min/kg; in data set [21], 6.06 mL/min/kg. In the data set listed under Rattus norvegicus [6], this compound returned a No. of occlusions of 4. Besides, the fraction unbound in [8] was under 0.01. Moreover, the half-life in data set [17] was determined as 3.27 h; in data set [18] it was 7.13 h; in data set [12] it was 4.15 h. Further, the logD in data set [10] and in [20] was over 3.09 in each case. On Prothrombin, this compound displayed an inhibition constant (Ki) of 0.1 nM. The Concentration in the data set on Rattus norvegicus [22] worked out at 2.7 µM.
On Prothrombin, `CC(C)(C)OC(=O)N[C@H](C(=O)N1CCC[C@H]1C(=O)NCC1CCC(N)CC1)C(C1CCCCC1)C1CCCCC1` (some centres not stated) came in with a Ki of 3000 nM.
